From paper PMC2195561 (The Journal of Experimental Medicine, 1999) come the findings set out here.

No end group written: not given here.

Experiment [1] concerns the target T1, TAP (Homo sapiens, UniProt Q03518+Q03519).
T1 sequence (Q03518 1-748): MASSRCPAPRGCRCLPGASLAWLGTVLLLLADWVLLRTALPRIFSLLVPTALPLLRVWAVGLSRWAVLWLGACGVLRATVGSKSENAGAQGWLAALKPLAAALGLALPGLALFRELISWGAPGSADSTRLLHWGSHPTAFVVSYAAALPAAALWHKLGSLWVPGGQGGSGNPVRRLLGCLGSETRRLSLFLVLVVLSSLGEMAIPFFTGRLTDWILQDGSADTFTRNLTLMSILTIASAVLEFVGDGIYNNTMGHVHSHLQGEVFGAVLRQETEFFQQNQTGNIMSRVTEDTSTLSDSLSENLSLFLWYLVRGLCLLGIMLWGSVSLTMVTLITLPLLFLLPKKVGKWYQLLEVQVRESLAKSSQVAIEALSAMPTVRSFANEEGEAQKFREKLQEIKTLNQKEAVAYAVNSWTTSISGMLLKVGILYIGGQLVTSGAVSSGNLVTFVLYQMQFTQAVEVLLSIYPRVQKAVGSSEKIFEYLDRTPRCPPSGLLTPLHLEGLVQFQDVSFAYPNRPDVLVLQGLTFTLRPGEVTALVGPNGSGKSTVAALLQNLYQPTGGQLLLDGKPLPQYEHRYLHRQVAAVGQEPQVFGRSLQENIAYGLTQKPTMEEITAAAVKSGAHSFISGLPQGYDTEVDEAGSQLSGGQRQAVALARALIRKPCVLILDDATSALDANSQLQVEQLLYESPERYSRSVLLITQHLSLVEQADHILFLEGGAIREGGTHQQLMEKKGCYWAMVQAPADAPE
T1 sequence (Q03519 1-686): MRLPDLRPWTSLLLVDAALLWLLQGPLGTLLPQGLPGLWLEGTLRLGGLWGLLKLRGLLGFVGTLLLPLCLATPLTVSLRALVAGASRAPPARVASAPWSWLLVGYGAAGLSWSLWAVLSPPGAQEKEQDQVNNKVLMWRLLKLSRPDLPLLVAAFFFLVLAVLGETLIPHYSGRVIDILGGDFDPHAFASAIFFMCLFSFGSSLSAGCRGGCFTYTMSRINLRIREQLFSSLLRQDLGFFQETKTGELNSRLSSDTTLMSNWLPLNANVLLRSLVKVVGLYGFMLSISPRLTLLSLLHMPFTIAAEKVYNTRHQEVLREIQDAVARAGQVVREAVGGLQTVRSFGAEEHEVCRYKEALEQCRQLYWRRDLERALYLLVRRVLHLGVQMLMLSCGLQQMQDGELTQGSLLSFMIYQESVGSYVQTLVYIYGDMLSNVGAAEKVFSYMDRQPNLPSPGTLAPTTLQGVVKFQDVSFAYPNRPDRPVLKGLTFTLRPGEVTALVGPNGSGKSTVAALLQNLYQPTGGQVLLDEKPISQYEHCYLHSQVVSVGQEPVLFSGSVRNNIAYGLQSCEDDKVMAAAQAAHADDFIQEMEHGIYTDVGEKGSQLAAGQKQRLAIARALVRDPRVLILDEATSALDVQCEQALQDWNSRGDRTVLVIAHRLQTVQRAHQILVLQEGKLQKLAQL
Put plainly: Competition of TAP-mediated translocation of iodinated peptide 417. In kind it is biochemical. A digest of the protocol:
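Iodinated index peptide (125I via chloramine-T) premixed with unlabelled competitor peptide, then added to streptolysin O–permeabilized human LCL721 cells for TAP-mediated transport into the ER. Translocated index peptide is given as a fraction of that recovered without competitor.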

Experiment [2] has as its system TAP. Nature of the experiment: Direct TAP-mediated translocation of radiolabeled peptides, murine TAP. In kind it is biochemical. The settings on record: data not shown.
Experiment [3] addresses T1, TAP. Nature of the experiment: Direct TAP-mediated translocation of radiolabeled peptides, human TAP. Particulars: streptolysin O–permeabilized LCL721 cells; Con A–Sepharose recovery; Fig. 1 B. It is filed as biochemical. In outline: (§1)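 Test peptides carrying an N-linked glycosylation sequon are radioiodinated (Na-125I, chloramine-T) and added to streptolysin O–permeabilized LCL721 cells. Peptide reaching the ER acquires an N-glycan and is recovered on Con A–Sepharose, given as a fraction of total input. Controls are samples run without ATP and TAP-deficient T2 cells.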

Experiment [4] has as its system Con A. Nature of the experiment: Con A–Sepharose recovery in the absence of ATP. It is filed as binding. The settings on record: no N-linked glycan, Fig. 1 B. A digest of the protocol: as §1

FASGNYSAL [wt-S]: the IC50 – broadly, the concentration at which inhibition is half-maximal – in experiment [1] turned out to be 12 µM. “TVNKTERAY [compound 417, reference compound]”: the “translocation by murine TAP” value in experiment [2] was “very efficiently translocated”. Also, in experiment [3], the “translocation by human TAP” value was “very efficiently translocated”.

Turning to TVNKTES [O-β-GlcNAc]AY [417-G], the “recovery by Con A–Sepharose in the absence of ATP” value in experiment [4] was “not itself a ligand for Con A”. Moreover, in experiment [3], the “translocation by human TAP” value is listed as “also translocated by TAP”. For TVNKTESAY [417-S], in experiment [2], the “translocation by murine TAP” value was “very efficiently translocated”. Further, in experiment [3], the “translocation by human TAP” value is reported as “very efficiently translocated”.
